Measurements: article PMC1316110 (Nucleic Acids Research, 2005)

How the values were obtained:
T4 DNA ligase = target: T1, T4 DNA ligase (Enterobacteria phage T4, UniProt P00970); assay: In vitro ligase inhibition assay, 32P-labeled nicked 40 bp DNA substrate; type: biochemical, bacteriophage T4; details: read-out: IC50 T4Lig; 66 µM ATP, 10% Me2SO
T1 sequence (P00970 1-487): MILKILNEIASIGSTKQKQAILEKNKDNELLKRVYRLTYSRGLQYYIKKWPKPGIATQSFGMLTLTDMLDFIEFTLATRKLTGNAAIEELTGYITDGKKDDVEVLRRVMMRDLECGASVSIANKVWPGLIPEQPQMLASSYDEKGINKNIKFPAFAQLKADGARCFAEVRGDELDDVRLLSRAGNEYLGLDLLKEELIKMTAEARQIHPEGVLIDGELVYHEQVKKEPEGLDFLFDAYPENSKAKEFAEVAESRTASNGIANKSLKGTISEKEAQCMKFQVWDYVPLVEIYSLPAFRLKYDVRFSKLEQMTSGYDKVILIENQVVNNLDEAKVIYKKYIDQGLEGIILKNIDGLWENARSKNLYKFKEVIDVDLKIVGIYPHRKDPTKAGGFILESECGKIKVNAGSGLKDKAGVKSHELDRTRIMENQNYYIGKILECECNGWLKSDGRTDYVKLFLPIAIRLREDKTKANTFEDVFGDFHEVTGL

MtuLigA [1] = target: T2, MtuLigA (Mycobacterium tuberculosis, UniProt P9WNV1); assay: Mode of inhibition, Michaelis-Menten / Lineweaver-Burk kinetics; type: biochemical, M.tuberculosis; details: read-out: Km for NAD^+; absence of the inhibitor, 10% Me2SO
In short: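 Full-length recombinant MtuLigA (2 ng), 50 mM Tris–HCl pH 8.0, 5 mM DTT, 10 mM MgCl2, 10% Me2SO, 5′-32P-labelled nicked 40 bp duplex at 0.85 µM (saturating), NAD+ 0–50 µM, compound 0–250 or 0–450 µM; 1 h, 25°C. Ligation rate from gel scanning; Michaelis–Menten fit. Ki from apparent Km versus compound concentration. Mode from Lineweaver–Burk linear regression.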

MtuLigA [2] = target: T2, MtuLigA; type: biochemical, M.tuberculosis; details: read-out: IC50 MtuLigA; 50 µM NAD+, 10% Me2SO, 1 h at 25°C

Doxorubicin [Compound 7]
IC50 (T4 DNA ligase): 1600 ± 15 µM

NC(=O)c1ccc[n+]([C@@H]2O[C@H](COP(=O)([O-])OP(=O)(O)OC[C@H]3O[C@@H](n4cnc5c(N)ncnc54)[C@H](O)[C@@H]3O)[C@@H](O)[C@H]2O)c1 [NAD]
Km (MtuLigA [1]): 1.56 µM

Chloroquine [Compound 6]
IC50 (T4 DNA ligase): 3 ± 0.2 µM
IC50 (MtuLigA [2]): 5 ± 0.3 µM
